S100A4 inh HTS = inhibitors of S100A4-myosin IIA peptide binding, primary screen, biochemical, fluorescence polarization, TAMRA-MyoIIA peptide; Protein S100-A4 (Homo sapiens), P26447; inhibition, % at 10.7 µM; 360,000 compounds, 0.14% hits; AID 652163, 2013;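 active = mean inhibition of at least 70% across replicates, with every replicate also reaching that level; inconclusive = mean inhibition reaches 70% but some replicates fall short; inactive = mean inhibition below 70%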
Target sequence (P26447 whole entry, looked up): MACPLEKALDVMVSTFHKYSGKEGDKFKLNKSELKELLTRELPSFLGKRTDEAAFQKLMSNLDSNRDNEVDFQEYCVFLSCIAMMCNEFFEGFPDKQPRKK
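Compound dosing: one dose per compound; test system: human S100A4 monomer with TAMRA-labelled myosin IIA peptide; probe or stimulus: TAMRA-labelled myosin IIA heavy-chain peptide probe, 5 nM; medium: HEPES buffer with Ca2+, pH 7.2; schedule: 5 min incubation before reading; benchmarks: neutral control DMSO, positive control TFP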
F508del corr = F508del CFTR correction, initial screen, CFBE line, single point; CFBE cells, YFP halide quenching; stimulated with forskolin plus potentiator P3; % fluorescence drop versus neutral controls; activity (quench increase), % at 7.58 µM; 350,000 compounds, 0.36% hits; AID 720511, 2013;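 active = mean added fluorescence quench of at least 8% versus neutral control, with both replicates also reaching 8%; inconclusive = only one of the mean or replicate conditions met; inactive = mean below 8% and not both replicates reaching 8%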;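 note: cells transiently co-express mutant CFTR-F508del with the halide-sensitive YFP; corrector assay measuring rescue of mutant channel to the surface after 24 h compound exposure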
Env fusion inh = inhibitors of HIV-1 Env-driven cell-cell fusion, primary screen, HeLa-JRFL effector, CEM21 target cells, luciferase. inhibition, % at 12.3 µM. AID 651610, 2012. 360,000 compounds, 1.1% hits;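 active = mean replicate inhibition score of at least 50 and every replicate individually at or above 50; inconclusive = only one of the two criteria met; inactive = mean below 50 and not all replicates reaching 50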
FGF22 binding = binders of human FGF22 protein, primary screen, FGF22 synaptogenesis inhibitor project, biophysical, thermal shift, single point | activity (Tm shift, normalised), % at 9.99 µM | recombinant FGF22 thermal shift, SYPRO orange fluorescence; percent of sucrose octasulfate shift, DMSO zero | AID 651658, 2012 | 340,000 compounds, 1.5% hits;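 active = mean Tm shift, scaled 0 neutral to 100 positive control, at about 1.3% or above, every replicate too, limit read from the data; inconclusive = no clear call, values can overlap the other calls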
E-sel inducer = E-selectin induction in HUVECs, primary screen, imaging, HUVEC, immunofluorescence imaging, single point; normalized: neutral wells 0, TNF-alpha wells 100; activation, % at 7.58 µM; AID 686992, 2013; 260,000 compounds, 0.37% hits;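 active = mean E-selectin-positive cell signal at least 10% of the positive control, reached in at least 60% of replicates, without over 20% cell loss; inconclusive = no rule given, readout overlaps actives, possibly toxicity-flagged; inactive = the rest, including those meeting only one limit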
Target sequence (P16581 whole entry, looked up): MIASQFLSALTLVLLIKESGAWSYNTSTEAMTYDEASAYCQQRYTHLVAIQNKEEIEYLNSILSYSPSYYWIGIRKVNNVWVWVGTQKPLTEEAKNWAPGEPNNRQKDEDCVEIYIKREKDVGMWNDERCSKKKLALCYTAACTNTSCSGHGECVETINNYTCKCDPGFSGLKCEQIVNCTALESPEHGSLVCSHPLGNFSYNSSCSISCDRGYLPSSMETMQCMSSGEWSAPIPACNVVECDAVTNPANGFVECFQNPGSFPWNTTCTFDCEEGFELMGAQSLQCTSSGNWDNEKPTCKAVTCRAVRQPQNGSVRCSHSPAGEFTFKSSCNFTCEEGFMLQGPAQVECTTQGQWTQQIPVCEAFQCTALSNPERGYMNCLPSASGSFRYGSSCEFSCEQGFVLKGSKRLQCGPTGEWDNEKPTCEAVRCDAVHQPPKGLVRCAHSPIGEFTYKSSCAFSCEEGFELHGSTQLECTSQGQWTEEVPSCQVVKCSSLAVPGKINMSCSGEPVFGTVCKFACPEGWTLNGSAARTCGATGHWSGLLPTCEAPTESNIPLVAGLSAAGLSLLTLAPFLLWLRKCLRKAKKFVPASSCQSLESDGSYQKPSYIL
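Assay system: HUVEC, human umbilical vein endothelial cells / Amount: 3,000 HUVEC/well / Controls: TNF-alpha positive control, DMSO neutral control / Compound dosing: single concentration / Medium: EGM-2 over gelatin coat / Evaluation: percent E-selectin-positive cells / Signal: immunofluorescence imaging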
Hits are given with their value; - = inactive; ? = inconclusive; . = no result shown; [ ] = another dose, or the depositor's remark. Only some compounds are listed: those with a hit (about 2.7% of all), similar ones and a draw of the others.

SMILES	S100A4 inh HTS	F508del corr	Env fusion inh	FGF22 binding	E-sel inducer
O=C(CN1CCOCC1)N1CCCCN2[C@@H](CO)[C@@H](c3ccc(/C=C/c4ccccc4)cc3)[C@@H]2C1	-	-	.	-	-
Cc1cccn2c(=O)c(C=O)c(N3CCN(c4ccccc4)CC3)nc12	-	-	-	43	.
COc1ccccc1NC(=O)Nc1ccncc1	-	-	-	-	.
O=S(=O)(NCc1ccccn1)c1cc(C(F)(F)F)ccc1Cl	-	-	-	43	.
CC(=O)c1ccc(NC(=O)c2cc(C)nc3ccccc23)cc1	-	-	-	-	-
C/C=C/c1ccc2c(c1)O[C@H](CN(C)C(=O)Nc1ccc(C(F)(F)F)cc1)[C@H](C)CN([C@H](C)CO)S2(=O)=O	-	-	-	1.8	-
Nc1nc(SCC(=O)NCc2ccccc2)n[nH]1	-	.	.	.	.
Cc1cccc(C)c1NC(=O)COC(=O)Cc1ccsc1	-	-	-	43.3	.
COc1cccc(-n2c(C)cc(/C=C3/C(=N)N4C(=NC3=O)SN=C4S(C)(=O)=O)c2C)c1	-	-	-	1.4	.
CCOc1ccccc1NC(=O)c1cc(C(=O)c2cc(Br)ccc2O)coc1=N	-	-	-	45	.
CN1C(=O)c2cc(NC(=O)c3cccc(F)c3)ccc2OC[C@H]2O[C@@H](CC(=O)NCC3CC3)CC[C@@H]21	-	-	.	.	-
C[C@@H]1CN([C@H](C)CO)C(=O)c2cc(/C=C/c3ccccc3)cnc2O[C@@H]1CN(C)C(=O)c1cnccn1	-	-	-	-	-
C[C@H]1CCCCO[C@@H](CN(C)C(=O)c2ccccc2)[C@@H](C)CN([C@@H](C)CO)C(=O)c2cc(NC(=O)Nc3ccc(C(F)(F)F)cc3)ccc2O1	-	-	67.8[16.7 µM]	-	-
C[n+]1ccccc1/C=C1\Sc2ccccc2N1CCO	-	-	-	-	-
CCc1cccc(NC(=O)c2cc(S(=O)(=O)N3CCCCC3)ccc2N2CCOCC2)c1	-	-	-	43	-
COc1ccc(Cl)cc1Nc1nc(-c2sc(NC(=O)c3ccco3)nc2C)cs1	-	-	-	-	-
COc1ccc(S(=O)(=O)N(C)C[C@H]2Oc3ccc(NC(=O)CCCN(C)C)cc3C(=O)N([C@H](C)CO)C[C@@H]2C)cc1	-	-	.	-	-
COc1ccc(CCN2C(=O)CS/C2=N\NC(=O)c2cccs2)cc1OC	-	-	-	44	.
COc1ccccc1NC(=O)N[C@@H]1CC[C@H](CC(=O)N[C@H](C)c2ccccc2)O[C@@H]1CO	-	-	75[16.7 µM]	-	-
COCC(=O)Nc1ccc2c(c1)OC[C@@H](C)N(C(=O)Cc1ccccn1)C[C@H](C)[C@H](OC)CN(C)C2=O	-	-	.	-	-
COC(=O)c1nn(-c2ccccc2)c(=O)cc1Oc1ccc(Cl)cc1	.	.	122	.	-
CO[C@H]1CN(C)C(=O)c2ccc(NC(=O)C3CCC3)cc2OC[C@@H](C)N(Cc2ccc(F)cc2)C[C@H]1C	-	-	.	-	-
COC(=O)c1c(C)[nH]c(O)c1C=Nc1ccc(C(C)C)cc1	.	.	-	.	.
[O-]/C(=C(\C(=S)NCCN1CCOCC1)[n+]1ccccc1)c1ccc(Cl)s1	-	-	-	-	.
O=C(C[C@@H]1CC[C@@H]2[C@H](COC[C@@H](O)CN2Cc2cccc(C(F)(F)F)c2)O1)NCc1ccc(Cl)cc1	-	-	-	-	-
SMILES	S100A4 inh HTS	F508del corr	Env fusion inh	FGF22 binding	E-sel inducer
O=C(Nc1ccc(F)cc1)N[C@H]1CC[C@H](CCNS(=O)(=O)c2cccc(Cl)c2)O[C@H]1CO	-	-	-	-	-
O=c1[nH]c(SCc2ccccc2)nc2c1sc1ccccc12	-	-	-	44	.
COCC(=O)N1C[C@H](C)[C@@H](OC)CN(C)C(=O)c2cc(NC(=O)c3ccccc3)ccc2OC[C@@H]1C	-	-	.	-	-
COCc1cc(N2CCN(C(=O)OC(C)(C)C)C[C@H]2C)ccc1N1CCS(=O)(=O)CC1	-	-	59	-	-
CN1C(=O)CN(CCN2CC(=O)N(C)C(=O)C2)CC1=O	-	-	.	43.3	-
CC1CC(=O)C(C2c3ccccc3CCN2C(=O)CCl)C(=O)C1 (stereo not given)	-	-	-	44	.
CCOC(=O)/C(C#N)=C1/C=C(C)c2ccccc2N1	-	-	-	43	.
O=C1CN(C(=O)COC(=O)CNS(=O)(=O)c2ccccc2)c2ccccc2N1	-	-	-	43.4	.
COc1ccc(-c2ccc3oc(-c4ccc(OC)cc4)c(C#CCO)c3c2)cc1	-	9.3	-	-	-
COc1ccccc1S(=O)(=O)N[C@H]1CC[C@@H](CCNC(=O)C2CCC2)O[C@H]1CO	-	-	-	-	-
Cc1noc(C)c1NC(=O)N(C)C[C@@H]1OCCCC[C@H](C)Oc2ccc(NC(=O)NC3CCCCC3)cc2C(=O)N([C@@H](C)CO)C[C@H]1C	-	-	-	1.5	.
O=C(CN(C1CCCCC1)S(=O)(=O)c1ccc(F)cc1)NCC1CCCO1 (stereo not given)	-	21	.	-	-
CO[C@H]1CN(C)C(=O)c2ccc(NC(=O)C3CC3)cc2OC[C@@H](C)N(C(=O)c2cccnc2)C[C@@H]1C	-	-	.	-	-
O=c1cnnc(N/N=C/C2CC=CCC2)[nH]1 (stereo not given)	-	-	-	44	.
C[C@@H]1CN([C@@H](C)CO)C(=O)Cc2cc(NC(=O)Nc3cccc4ccccc34)ccc2O[C@H]1CN(C)C(=O)Nc1ccccc1	-	-	.	-	-
CN1C(=O)c2cc(NS(=O)(=O)c3ccccc3F)ccc2OC[C@@H]2O[C@H](CC(=O)NC3Cc4ccccc4C3)CC[C@@H]21	-	.	63[16.7 µM]	-	-
O=C1CC(c2ccccc2)CC(O)=C1C=Nc1ccccc1 (stereo not given)	-	-	-	44	.
NC(=S)Nc1ncc(C(F)(F)F)cc1Cl	-	-	-	43.4	.
CCOc1cc(/C=N/n2cnnc2)ccc1OS(=O)(=O)c1ccc(C)cc1	-	-	-	44	.
O=C(Nc1ccc(-c2nc3ccccc3o2)cc1)c1cc(-n2cnnc2)ccc1Cl	.	.	57.5	.	.
C[C@H](CO)N1C[C@H](C)[C@H](CN(C)S(=O)(=O)c2ccc(Cl)cc2)Oc2ccc(NC(=O)Nc3ccc(F)cc3)cc2CC1=O	-	-	-	-	39.8
COc1ccc(S(=O)(=O)N(C)C[C@@H]2OCCCC[C@H](C)Oc3ccc(NC(=O)Nc4cccc5ccccc45)cc3C(=O)N([C@H](C)CO)C[C@@H]2C)cc1	-	-	-	-	-
CCOc1ccc(C(=O)Nc2cccc(C(=O)O)c2C)cc1Cl	-	.	60	-	-
C[C@H]1CN([C@@H](C)CO)C(=O)c2cc(NC(=O)Nc3ccc4c(c3)OCO4)ccc2O[C@H]1CN(C)S(=O)(=O)c1ccc(Cl)cc1	-	-	65[16.7 µM]	-	-
CN(Cc1ccccc1)C(=O)c1nc2ccccn2c1CNCCn1cccn1	.	.	-	.	.
C[C@H](c1ccccc1)N1C[C@@H](COCc2ccccc2)Oc2cccc(N3CCCCC3)c2S1(=O)=O	-	-	59	-	-

Screening results: PubChem BioAssay, Broad Institute
